# Measured values gathered from unrelated publications.
# Cell line: PC-3
# Read-out: cell growth or viability
SMILES,technique,time,IC50
COc1cc(C(=O)c2nc(-c3c[nH]c4cccc(C)c34)c[nH]2)cc(OC)c1OC,MTS,72 h,0.466 µM
CC[C@@]1(O)C(=O)OCc2c1cc1n(c2=O)Cc2cc3ccccc3nc2-1,SRB,48 h,0.15 µM
O=C1CCc2cc(-c3cccc(OC(=O)[C@H]4[C@H](c5ccccc5)[C@@H](C(=O)O)[C@H]4c4ccccc4)c3)ccc2N1,MTT,,13.1 µM
O=C1CCP(=S)(c2ccccc2)CC1,MTT,72 h,6 µM
COc1cc(C(=O)c2nc(-c3cccc4[nH]ccc34)c(Br)[nH]2)cc(OC)c1OC,MTS,72 h,> 1 µM
S=P1(C2CCCCC2)CCCCC1,MTT,72 h,> 100 µM
O=[N+]([O-])c1ccc(NCCCCN=C=S)c2nonc12,MTT,24 h,3.3 µM
COc1cc(C(=O)c2nc(-c3ccc4ccccc4c3)c[nH]2)cc(OC)c1OC,MTS,72 h,0.388 µM
O=C1CCP(=[Se])(c2ccccc2)CC1,MTT,72 h,> 100 µM
N=c1c2c(-c3ccccc3)c(-c3ccccc3)n(Cc3ccccc3)c2ncn1[C@H]1CC[C@H](O)CC1,CCK-8,,10.8 µM
C[S+]([O-])CCCCN=C=S (stereo not drawn),MTT,24 h,33.5 µM
O=C(O)C1C(c2ccccc2)C(C(=O)Oc2cc(-c3ccc4c(c3)OCO4)ccc2-c2cncnc2)C1c1ccccc1 (stereo not drawn),MTT,,17.8 µM
